Measurements: ChEMBL document CHEMBL5230167, “Discovery of N-sulfonylated aminosalicylic acids as dual MCL-1/BCL-xL inhibitors” (RSC Med Chem, 2023)

Legend:
[1] = species: Homo sapiens; assay: Selectivity index, ratio of Ki for inhibition of FITC-labelled BAK BH3 peptide to 6His-MBP tagged recombinant human MCL-1 (172 to 327 residues) expressed in Escherichia coli assessed as inhibition constant to Ki for binding affinity to BCL-xL (unknown origin) assessed as inhibition constant
[2] = biological target: Bcl-2-like protein 1 (Homo sapiens, UniProt Q07817); assay: Binding affinity to BCL-xL (unknown origin) assessed as inhibition constant
Sequence of Bcl-2-like protein 1 (Q07817 whole entry, the tested form may be a part): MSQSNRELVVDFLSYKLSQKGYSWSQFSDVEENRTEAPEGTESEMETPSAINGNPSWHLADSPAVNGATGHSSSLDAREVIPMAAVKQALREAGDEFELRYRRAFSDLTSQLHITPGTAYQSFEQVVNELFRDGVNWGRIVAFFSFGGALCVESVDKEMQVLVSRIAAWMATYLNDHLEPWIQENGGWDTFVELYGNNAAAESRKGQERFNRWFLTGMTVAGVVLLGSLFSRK

[3] = biological target: T1, Induced myeloid leukemia cell differentiation protein Mcl-1 (Homo sapiens, UniProt Q07820); assay: Inhibition of FITC-labelled BAK BH3 peptide to 6His-MBP tagged recombinant human MCL-1 (172 to 327 residues) expressed in Escherichia coli assessed as inhibition constant by fluorescence polarization competition assay
T1 sequence (Q07820 whole entry, the tested form may be a part): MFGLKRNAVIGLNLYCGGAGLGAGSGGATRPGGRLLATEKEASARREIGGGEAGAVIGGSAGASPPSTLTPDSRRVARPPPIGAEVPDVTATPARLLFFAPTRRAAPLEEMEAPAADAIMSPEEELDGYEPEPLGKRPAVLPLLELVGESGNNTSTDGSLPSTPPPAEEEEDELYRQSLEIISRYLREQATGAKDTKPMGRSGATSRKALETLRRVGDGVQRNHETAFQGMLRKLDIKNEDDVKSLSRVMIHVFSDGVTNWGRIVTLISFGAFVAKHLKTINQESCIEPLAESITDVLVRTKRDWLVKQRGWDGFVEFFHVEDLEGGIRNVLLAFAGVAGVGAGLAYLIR
Method in brief: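 Fluorescence polarization competition: compounds titrated into a mixture of MCL-1 (residues 172–327) and FITC-labelled BAK BH3 peptide. Displacement of the peptide was followed by the change in polarization, and Ki was derived from the competition titration.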

[4] = biological target: T1, Induced myeloid leukemia cell differentiation protein Mcl-1; assay: Binding affinity to MCL-1 (unknown origin) assessed as inhibition constant
[5] = species: Homo sapiens; assay: Selectivity index, ratio of Ki for inhibition of FITC-labelled BAK BH3 peptide to MCL-1 (172 to 327 residues) (unknown origin) assessed as inhibition constant to Ki for binding affinity to BCL-xL (unknown origin) assessed as inhibition constant

Ratio Ki [1]	Ki [2]	SMILES	other results
1.59	–	CC(C)CN(c1ccc(O)c(C(=O)O)c1)S(=O)(=O)c1ccc(-c2ccccc2)cc1	–
2.09	1630 nM	Cc1cc(Oc2ccc(S(=O)(=O)N(CC(C)C)c3ccc(C(=O)O)c(O)c3)cc2)cc(C)c1Cl	Ki [3]: 778 nM
1.06	49300 nM	CC(C)CN(c1ccc(O)c(C(=O)O)c1)S(=O)(=O)c1ccccc1	–
–	3560 nM	Cc1cc(Oc2ccc(S(=O)(=O)N3CCCc4cc(C(=O)O)ccc43)cc2)cc(C)c1Cl	Ki [4]: 2730 nM
4.96	–	Cc1cc(Oc2ccc(S(=O)(=O)N(CC(C)C)c3ccc(O)c(C(=O)O)c3)cc2)cc(C)c1Cl	–
2.63	–	CC(C)CN(c1ccc(C(=O)O)c(O)c1)S(=O)(=O)c1ccc(-c2ccccc2)cc1	–
5.94	–	CC(C)CN(c1ccc(O)c(C(=O)O)c1)S(=O)(=O)c1ccc2ccccc2c1	–
2.65	–	Cc1cc(Oc2ccc(S(=O)(=O)N(Cc3ccccc3)c3ccc(C(=O)O)c(O)c3)cc2)cc(C)c1Cl	–
–	5010 nM	Cc1cc(Oc2ccc(S(=O)(=O)N3CC(C(=O)O)Cc4ccccc43)cc2)cc(C)c1Cl (racemic)	Ratio Ki [5]: 42
3.12	–	CC(C)CN(c1ccc(C(=O)O)c(O)c1)S(=O)(=O)c1ccc(Oc2ccccc2)cc1	–
3.12	–	CC(C)CN(c1ccc(C(=O)O)c(O)c1)S(=O)(=O)c1ccc2ccccc2c1	–
0.8	–	CC(C)CN(c1ccc(C(=O)O)c(O)c1)S(=O)(=O)c1ccccc1	–
1.08	1910 nM	Cc1cc(Oc2ccc(S(=O)(=O)N(c3ccc(C(=O)O)c(O)c3)C3CCCC3)cc2)cc(C)c1Cl	Ki [3]: 1760 nM
